In ChEMBL document CHEMBL1240527, “3'-Deoxy phosphoramidate dinucleosides as improved inhibitors of hepatitis C virus subgenomic replicon and NS5B polymerase activity” (J Med Chem, 2010):

Tests used:
[1] = Cytotoxicity against human HuH6 cells after 3 days by MTS/PMS method; format: cell-based
Method in brief: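 Run in parallel with the replicon assay: Huh-6 genotype 1b replicon cells seeded 1.5 × 10^4/well, treated 24 h later with 0.025–65 μM compound in complete DMEM for 3 days at 37 C, 5% CO2. Cell number read by MTS/PMS. CC50 is the concentration giving 50% reduction in proliferation of exponentially growing cells versus untreated control.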

Hepatitis C virus = assay: Antiviral activity against HCV1b infected in human HuH6 cells assessed as inhibition of viral RNA replication after 3 days by RT-PCR analysis; format: functional, organism-based, Hepacivirus hominis; settings: genotype 1b, HuH-6, 72 h
Method in brief: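 Huh-6 cells stably carrying a genotype 1b (Con1-derived) subgenomic HCV replicon, seeded 1.5 × 10^4 cells/well and incubated 24 h at 37 C, 5% CO2. Then exposed to serial dilutions from 0.025 to 65 μM (10 concentrations) in complete DMEM for 3 days. Lysates assayed for replicon RNA by real-time RT-qPCR against a neomycin-plasmid standard curve. EC50 is 50% RNA reduction versus untreated control, averaged over three independent experiments.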

[2] = Inhibition of HCV recombinant His6x-tagged NS5B Cdelta55 polymerase-mediated RNA synthesis expressed in Escherichia coli BL21(DE3) assessed as reduction of pppGpC accumulation after 15 mins; set-up: species or system Hepacivirus hominis
Method in brief: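 Inhibitor range 0–1000 μM. Reaction started with 2 mM MnCl2, 1 mM MgCl2, 50 μM γ-32P-GTP and 100 μM CTP, then 15 min at 30 C. EDTA/formamide quench. pppGpC resolved on sequencing gel and quantified by phosphorimaging. IC50 fitted; at least three experiments.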

Row | SMILES | EC50 (Hepatitis C virus) [µM] | IC50 [2] [µM] | CC50 at 72 h [1] [µM]
1 | CO[C@@H]1[C@H](OP(=O)(NCCCOP(=O)(O)O)OC[C@@H]2C[C@@H](O)[C@H](n3ccc(N)nc3=O)O2)[C@@H](CO)O[C@H]1n1cnc2c(=O)[nH]c(N)nc21 (some centres undefined) | – | 21 | –
2 | CO[C@@H]1[C@H](OP(=O)(NCCCC(C(=O)O)C(=O)O)OC[C@@H]2C[C@@H](O)[C@H](n3ccc(N)nc3=O)O2)[C@@H](CO)O[C@H]1n1cnc2c(=O)[nH]c(N)nc21 (some centres undefined) | – | 19 | –
3 | CO[C@@H]1[C@H](OP(=O)(NCCCOP(=O)(O)O)OC[C@@H]2C[C@@H](O)[C@H](n3ccc(N)nc3=O)O2)[C@@H](COP(=O)(O)O)O[C@H]1n1cnc2c(=O)[nH]c(N)nc21 (some centres undefined) | 3.9 | 10 | > 65
4 | CO[C@@H]1[C@H](OP(=O)(NCCCC(C(=O)O)C(=O)O)OC[C@@H]2C[C@@H](O)[C@H](n3ccc(N)nc3=O)O2)[C@@H](COP(=O)(O)O)O[C@H]1n1cnc2c(=O)[nH]c(N)nc21 (some centres undefined) | 2.6 | 8 | > 65
5 | COCCOCCNP(=O)(OC[C@@H]1C[C@@H](O)[C@H](n2ccc(N)nc2=O)O1)O[C@H]1[C@@H](OC)[C@H](n2cnc3c(=O)[nH]c(N)nc32)O[C@@H]1COP(=O)(O)O (some centres undefined) | 3.6 | 18 | > 65
6 | CO[C@@H]1[C@H](O[P@@](=O)(NCCCC(C(=O)O)C(=O)O)OC[C@@H]2C[C@@H](O)[C@H](n3ccc(N)nc3=O)O2)[C@@H](COP(=O)(O)O)O[C@H]1n1cnc2c(=O)[nH]c(N)nc21 | – | 121 | –
7 | CO[C@@H]1[C@H](O[P@](=O)(NCCCC(C(=O)O)C(=O)O)OC[C@@H]2C[C@@H](O)[C@H](n3ccc(N)nc3=O)O2)[C@@H](COP(=O)(O)O)O[C@H]1n1cnc2c(=O)[nH]c(N)nc21 | – | 57 | –
8 | COCCOCCN[P@@](=O)(OC[C@@H]1C[C@@H](O)[C@H](n2ccc(N)nc2=O)O1)O[C@H]1[C@@H](OC)[C@H](n2cnc3c(=O)[nH]c(N)nc32)O[C@@H]1COP(=O)(O)O | – | 64 | –
9 | COCCOCCN[P@](=O)(OC[C@@H]1C[C@@H](O)[C@H](n2ccc(N)nc2=O)O1)O[C@H]1[C@@H](OC)[C@H](n2cnc3c(=O)[nH]c(N)nc32)O[C@@H]1COP(=O)(O)O | – | 42 | –
10 | COCCNP(=O)(OC[C@@H]1C[C@@H](O)[C@H](n2ccc(N)nc2=O)O1)O[C@H]1[C@@H](OC)[C@H](n2cnc3c(=O)[nH]c(N)nc32)O[C@@H]1COP(=O)(O)O (some centres undefined) | 19.4 | 29 | > 65
11 | COCCN[P@@](=O)(OC[C@@H]1C[C@@H](O)[C@H](n2ccc(N)nc2=O)O1)O[C@H]1[C@@H](OC)[C@H](n2cnc3c(=O)[nH]c(N)nc32)O[C@@H]1COP(=O)(O)O | 1.6 | 72 | > 65
12 | COCCN[P@](=O)(OC[C@@H]1C[C@@H](O)[C@H](n2ccc(N)nc2=O)O1)O[C@H]1[C@@H](OC)[C@H](n2cnc3c(=O)[nH]c(N)nc32)O[C@@H]1COP(=O)(O)O | 2.5 | 7 | > 65
13 | COCCN[P@@](=O)(OC[C@H]1O[C@@H](n2ccc(N)nc2=O)[C@H](O)[C@@H]1O)O[C@H]1[C@@H](OC)[C@H](n2cnc3c(=O)[nH]c(N)nc32)O[C@@H]1COP(=O)(O)O | 38 | 28 | > 65
14 | COCCN[P@](=O)(OC[C@H]1O[C@@H](n2ccc(N)nc2=O)[C@H](O)[C@@H]1O)O[C@H]1[C@@H](OC)[C@H](n2cnc3c(=O)[nH]c(N)nc32)O[C@@H]1COP(=O)(O)O | 4.5 | 37 | > 65
15 | COCCNP(=O)(OC[C@H]1O[C@@H](n2ccc(N)nc2=O)[C@H](O)[C@@H]1O)O[C@H]1[C@@H](OC)[C@H](n2cnc3c(=O)[nH]c(N)nc32)O[C@@H]1COP(=O)(O)O (some centres undefined) | > 50 | 140 | > 65

Further lines, with some results ahead:

Row | EC50 (Hepatitis C virus) [µM] | IC50 [2] [µM] | SMILES | CC50 at 72 h [1] [µM]
16 | 1.7 | 34 | CO[C@@H]1[C@H](OP(=O)(NCCCCCC(=O)O)OC[C@@H]2C[C@@H](O)[C@H](n3ccc(N)nc3=O)O2)[C@@H](COP(=O)(O)O)O[C@H]1n1cnc2c(=O)[nH]c(N)nc21 (some centres undefined) | > 65
17 | – | 67 | CO[C@@H]1[C@H](OP(=O)(NCCCCCC(=O)O)OC[C@@H]2C[C@@H](O)[C@H](n3ccc(N)nc3=O)O2)[C@@H](CO)O[C@H]1n1cnc2c(=O)[nH]c(N)nc21 (some centres undefined) | –
18 | – | 20.3 | CO[C@@H]1[C@H](O[P@@](=O)(NCCCOP(=O)(O)O)OC[C@@H]2C[C@@H](O)[C@H](n3ccc(N)nc3=O)O2)[C@@H](COP(=O)(O)O)O[C@H]1n1cnc2c(=O)[nH]c(N)nc21 | –
19 | – | 18.5 | CO[C@@H]1[C@H](O[P@](=O)(NCCCOP(=O)(O)O)OC[C@@H]2C[C@@H](O)[C@H](n3ccc(N)nc3=O)O2)[C@@H](COP(=O)(O)O)O[C@H]1n1cnc2c(=O)[nH]c(N)nc21 | –
20 | – | 9 | CO[C@@H]1[C@H](O[P@@](=O)(NCCCCCC(=O)O)OC[C@@H]2C[C@@H](O)[C@H](n3ccc(N)nc3=O)O2)[C@@H](COP(=O)(O)O)O[C@H]1n1cnc2c(=O)[nH]c(N)nc21 | –
21 | – | 13 | CO[C@@H]1[C@H](O[P@](=O)(NCCCCCC(=O)O)OC[C@@H]2C[C@@H](O)[C@H](n3ccc(N)nc3=O)O2)[C@@H](COP(=O)(O)O)O[C@H]1n1cnc2c(=O)[nH]c(N)nc21 | –
22 | – | 26 | CO[C@@H]1[C@H](O[P@@](=O)(NCCCCCC(=O)O)OC[C@H]2O[C@@H](n3ccc(N)nc3=O)[C@H](O)[C@@H]2O)[C@@H](COP(=O)(O)O)O[C@H]1n1cnc2c(=O)[nH]c(N)nc21 | –
23 | – | 16 | CO[C@@H]1[C@H](O[P@](=O)(NCCCCCC(=O)O)OC[C@H]2O[C@@H](n3ccc(N)nc3=O)[C@H](O)[C@@H]2O)[C@@H](COP(=O)(O)O)O[C@H]1n1cnc2c(=O)[nH]c(N)nc21 | –
24 | – | 83 | CO[C@@H]1[C@H](OP(=O)(NCCCCCC(=O)O)OC[C@H]2O[C@@H](n3ccc(N)nc3=O)[C@H](O)[C@@H]2O)[C@@H](COP(=O)(O)O)O[C@H]1n1cnc2c(=O)[nH]c(N)nc21 (some centres undefined) | –
